Laboratory results reported in PubChem BioAssay.
Results filed as inconclusive are left out.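 The calls were made as follows, unless noted: active = viability increase at or above a cutoff of the median across tested compounds plus 3 SD (cut at about 8.5% in these data, passing the limit was not always enough); inconclusive = some gains above the cutoff, reason not given; inactive = the rest.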

Key:
[1] = OD615 S. cerevisiae growth inhibition, permissive medium, pilot counter-assay, permissive growth control for S. cerevisiae lifespan shortening project (AID 705;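 active = growth inhibition above 25% in both replicates, a cutoff set 3 SD above the mean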); details: OD615, 24 h, at 10 µM, hits give high values
Method in brief: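 System: Engineered DeaD yeast | Buffer or medium: SC raffinose/galactose permissive medium | Incubation: Cells pre-grown 4 h, then 24 h compound exposure, 30 °C humidified | Measured by: Absorbance (optical density) at 615 nm | Read-out: Reduction in yeast growth (OD615)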

[2] = Restrictive medium S. cerevisiae growth inhibition, OD615, pilot screen of yeast lifespan reduction project, restrictive growth control (AID 706;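 active = growth inhibition above a set limit, 3 SD over mean compound inhibition, in both replicates, cut at about 43% in these data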;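 also: modified DeaD lifespan yeast strain shifted to restrictive glucose medium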); details: OD615, 48 h, at 10 µM, hits give high values
Method in brief: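 Material: modified S. cerevisiae; Medium: glucose-based CSMM-D restrictive medium; Compound dosing: one concentration, 10 µM final, 0.25% DMSO; Incubation: 48 h compound exposure at 30 °C; Measured by: OD615.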

[3] = viability gain of MRP-1-high H69AR cells under doxorubicin, pilot screen, MRP-1 activator project, CellTiter-Glo, duplicate (AID 807); details: H69AR viability with doxorubicin, CellTiter-Glo luminescence; at 10 µM; hits give high values;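 also: compound pretreatment 18-22 h then 72 h combined with doxorubicin; 0% = doxorubicin alone and 100% = vehicle without doxorubicin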
[4] = growth suppression of beta-catenin knockout HCT116, pilot screen, human colon tumor cells (AID 823;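 active = cell viability at or below a set limit in both duplicate runs, the limit being the all-compound median minus 4 SD, cut at about 23% in these data, passing the limit was not always enough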;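 also: 0% = wells killed by 20 µM Hyamine and 100% = untreated DMSO cell wells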); details: CellTiter-Glo, 60 h, at 10 µM, hits give low values
[5] = growth suppression of PTEN-deleted HCT116, pilot screen, cell-based, HCT116 clonal line, CellTiter-Glo (AID 824;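 active = viability at or below 27.92% in each of two runs, the all-compound median minus 4 SD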;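 also: 0% = 20 µM Hyamine control and 100% = vehicle cell control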); details: 60 h, at 10 µM, hits give low values
[6] = inhibitors of the yeast RAM network, pilot screen, dse1pr::URA3 reporter, 5-FOA selection (AID 869;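 active = inhibition over a set limit, the all-compound mean plus 3 SD, in both replicate runs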;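 also: 0% = DMSO wells with no growth and 100% = 10 µM 1-NA-PP1 with full growth; RAM network block rescues cells from 5-FOA so hits raise OD615 growth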); details: S. cerevisiae dse1pr::URA3 5-FOA growth, OD615, 2 d; at 10 µM; hits give high values; strain carries analog-sensitive mutant Cbk1 kinase
[7] = RAM signaling pathway blockade in yeast – S. cerevisiae, Pdr1DBD-CYC8 efflux-inhibited sensitized strain, primary screen (AID 1298;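 active = RAM network inhibition above 8.4% in each of two replicates, 3 SD over the compound average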;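 also: 0% = DMSO untreated cells without growth and 100% = 10 µM 1-NA-PP1 full growth; higher means more yeast growth rescued from 5-FOA killing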); details: S. cerevisiae cbk1-as DSE1-URA3 strain, 5-FOA growth OD615, 2 d; at 50 µM; hits give high values

COc1ccc(-n2nnc3c(=O)n(CC(=O)N4CCC(Cc5ccccc5)CC4)cnc32)cc1
inactive: growth inhibition [1] 0.065% | growth inhibition [2] -3.95% | viability increase [3] -1.03% | viability [4] 80.2% | viability [5] 80.3% | inhibition [6] 2.54% | RAM network inhibition [7] 5.24%

O=C(CSc1nnc(Cc2cc(=O)[nH]c(=O)[nH]2)n1-c1ccc(Cl)cc1)NC1CCCC1
inactive: growth inhibition [1] -14.1% | growth inhibition [2] -17.7% | viability increase [3] -0.76% | viability [4] 108% | viability [5] 104% | inhibition [6] 1.92% | RAM network inhibition [7] 0.32%

COc1ccccc1C1(CC(=O)O)CCOC(C)(C)C1 (stereo unspecified)
inactive: growth inhibition [1] -2.27% | growth inhibition [2] -9.79% | viability increase [3] -1.61% | viability [4] 90.9% | viability [5] 92.2% | inhibition [6] 0.095% | RAM network inhibition [7] -1.44%

COc1cccc(NC(=O)CSc2ncnc3c2oc2ccccc23)c1
inactive: growth inhibition [1] -12.8% | growth inhibition [2] 6.07% | viability increase [3] -2.19% | viability [4] 94.2% | viability [5] 87.3% | inhibition [6] 2.46% | RAM network inhibition [7] 4.42%

Cc1onc(-c2ccccc2)c1C(=O)Nc1cccc(C#N)c1
inactive: growth inhibition [1] -20.3% | growth inhibition [2] -6.79% | viability increase [3] -2.52% | viability [4] 96.5% | viability [5] 88.5% | inhibition [6] 2.92% | RAM network inhibition [7] 4.56%

CCc1cc2c(=O)c(-c3nc4ccccc4n3C)c(C(C)C)oc2c(CN2CCN(C)CC2)c1O
inactive: growth inhibition [1] -3.21% | growth inhibition [2] 8.45% | viability increase [3] -0.59% | viability [4] 69.4% | viability [5] 82.8% | inhibition [6] 1.74% | RAM network inhibition [7] 1.64%

Cc1cc(N2CCOCC2)nc2cc(O)ccc12
inactive: growth inhibition [1] -10.3% | growth inhibition [2] -15.5% | viability increase [3] -1.02% | viability [4] 97.4% | viability [5] 87.6% | inhibition [6] 1.31% | RAM network inhibition [7] 5.97%

Cc1nc(N2CCCCC2)c2sc(=S)n(C)c2n1
inactive: growth inhibition [1] -7.24% | growth inhibition [2] 7.63% | viability increase [3] 1.13% | viability [4] 82.2% | viability [5] 81.9% | inhibition [6] 0.955% | RAM network inhibition [7] 2.15%

O=C(CCSCCC(=O)NCc1ccco1)NCc1ccco1
inactive: growth inhibition [1] 3.59% | growth inhibition [2] 10.5% | viability increase [3] -1.12% | viability [4] 89% | viability [5] 96% | inhibition [6] 0.745% | RAM network inhibition [7] 6.5%

COc1ccc(OCCSc2ncnc3nc[nH]c23)cc1
inactive: growth inhibition [1] 2.66% | growth inhibition [2] 22.4% | viability increase [3] -3.5% | viability [4] 86.6% | viability [5] 81.3% | inhibition [6] 3.27% | RAM network inhibition [7] 4.46%

CCCN(CCC)S(=O)(=O)c1cc(Br)cc2c1N(C(=O)CC)CC2
inactive: growth inhibition [1] -8.33% | growth inhibition [2] -21.3% | viability increase [3] -4.77% | viability [4] 65.9% | viability [5] 69.7% | inhibition [6] 0.885% | RAM network inhibition [7] 4.71%

O=C(CSc1nccn1-c1cccc(Cl)c1)Nc1ccc2c(c1)OCCO2
inactive: growth inhibition [1] -11.7% | growth inhibition [2] 2.4% | viability increase [3] 6.11% | viability [4] 101% | viability [5] 93% | inhibition [6] 2.52% | RAM network inhibition [7] 3.35%

CCOc1ccc(-n2c(SCC(=O)Nc3nccs3)nc3c(c2=O)SCC3)cc1
inactive: growth inhibition [1] -7.92% | growth inhibition [2] -5.48% | viability increase [3] -0.41% | viability [4] 104% | viability [5] 98.3% | inhibition [6] 3.15% | RAM network inhibition [7] 4.65%

COc1ccc(CCNc2ncnc3nc[nH]c23)cc1OC
inactive: growth inhibition [1] 0.1% | growth inhibition [2] 20% | viability increase [3] -3.11% | viability [4] 82.8% | viability [5] 84.7% | inhibition [6] 0.57% | RAM network inhibition [7] 1.46%

COCCNC(=O)CS(=O)Cc1nc(-c2ccc(OC)cc2)oc1C (stereo unspecified)
inactive: growth inhibition [1] -9.42% | growth inhibition [2] -4.61% | viability increase [3] 0.42% | viability [4] 103% | viability [5] 95.2% | inhibition [6] 1.11% | RAM network inhibition [7] 0.85%

CCOC(=O)C1CCCN(C(=O)C2CCN(c3nnc(-n4cccc4)s3)CC2)C1 (stereo unspecified)
inactive: growth inhibition [1] 5.27% | growth inhibition [2] 2.6% | viability increase [3] -2.17% | viability [4] 98.5% | viability [5] 90.8% | inhibition [6] 1.1% | RAM network inhibition [7] 2.55%

CCC(C)NC(=O)CN(c1ccc2c(c1)OCO2)S(=O)(=O)c1c(C)n[nH]c1C (stereo unspecified)
inactive: growth inhibition [1] -12.1% | growth inhibition [2] -7.16% | viability increase [3] -1.79% | viability [4] 107% | viability [5] 99.4% | inhibition [6] 1.34% | RAM network inhibition [7] 2.93%

Cn1c(=O)oc2cc(S(=O)(=O)Nc3cccc(F)c3)ccc21
inactive: growth inhibition [1] -14.2% | growth inhibition [2] -2.1% | viability increase [3] -0.69% | viability [4] 94.3% | viability [5] 89.5% | inhibition [6] 2.04% | RAM network inhibition [7] 5.85%
